Results collected from several papers.
Protocols differ between the studies behind these lines.
Target: BDNF/NT-3 growth factors receptor (NTRK2, Homo sapiens, UniProt Q16620)

O=C(Nc1ccc2[nH]ncc2c1)c1cccc(NC(=O)c2cc(C(F)(F)F)ccc2F)c1  inhibition (enzyme activity; inhibitor; FRET; 1 µM): 13.5%
Cc1cc(C)c(-n2ccn3nc(-c4cccnc4)cc23)cc1NC(=O)c1cc(C#N)cc(S(F)(F)(F)(F)F)c1  remaining binding (cell-free assay; competition with immobilised ligand; 0.1 µM): 54.8%
Cc1ccc(Nc2nccc(N(C)c3ccc4c(C)n(C)nc4c3)n2)cc1S(N)(=O)=O  remaining signal (cell-free assay; 0.5 µM): 91.5%
O=C(Nc1cccc(C(=O)Nc2ccc3[nH]ncc3c2)c1)Nc1ccccc1Cl  inhibition (enzyme activity; inhibitor; FRET; 1 µM): 20.6%
Nc1cnc(N2CCc3cc(S(=O)(=O)Nc4c(F)cc(Cl)cc4F)cc(N4CCCC4=O)c32)nc1  remaining binding (cell-free assay; competition with immobilised ligand; 1 µM): 100%
O=C(Nc1cnn2ccc(N3CCC[C@@H]3c3cc(F)ccc3F)nc12)N1CC[C@H](O)C1  inhibition (enzyme activity; inhibitor; FRET; 1 µM): 100%
CC(C)(O)[C@H]1CC[C@H](Nc2ccc3ncc(-c4cccc(C(F)(F)F)c4)n3n2)CC1  remaining activity (enzyme activity; inhibitor; 1 µM): 7.07%
CCN(CC)CCNC(=O)c1c(C)[nH]c(/C=C2\C(=O)Nc3ccc(F)cc32)c1C  inhibition (cell-free assay; 0.3 µM): 70%
O=C(Nc1cnn(-c2csc(C(=O)NC3COC3)c2)c1)Nc1c(F)cccc1Cl  remaining activity (enzyme activity; inhibitor; 5 µM): 91.5%
Cc1cnc(NC2CCOCC2)nc1-n1cnc(C(=O)NC(CN)c2cc(F)cc(Cl)c2)c1 (centres unmarked)  remaining activity (enzyme activity; inhibitor; radiometric; 1 µM): 110%
CCN(CC)c1ccc(C2=NNC(=O)CC2C)cc1[N+](=O)[O-] (centres unmarked)  remaining activity (enzyme activity; inhibitor; 10 µM): 87%
CCC(=O)N[C@@H]1CC[C@H](C(=O)N(C)c2ccc(-c3nc4ccccc4o3)cc2)C1  remaining binding (cell-free assay; competition with immobilised ligand; 1 µM): 100%
COc1cc2c(N3CCN(C(=O)Nc4ccc(OC(C)C)cc4)CC3)ncnc2cc1OCCCN1CCCCC1  remaining signal (cell-free assay; 0.5 µM): 81.7%
CNC(=O)c1cc(Oc2ccc(NC(=O)Nc3ccc(Cl)c(C(F)(F)F)c3)cc2)ccn1  inhibition (cell-free assay; 10 µM): 99%
Cc1ccc(C(=O)NCc2ccsc2)cc1C#Cc1cn(C(C)C)c2ncnc(N)c12  activity vs control (enzyme activity; inhibitor; 1 µM): 58%
O=C(Nc1ccc(Br)cc1)Nc1cccc(C(=O)Nc2ccc3[nH]ncc3c2)c1  inhibition (enzyme activity; inhibitor; FRET; 1 µM): 15.7%
CCCOc1ccc([C@@H]2[C@@H](C(=O)O)[C@H](c3ccc4c(c3)OCO4)CN2CC(=O)Nc2c(CC)cccc2CC)cc1  remaining binding (cell-free assay; competition with immobilised ligand; 1 µM): 100%
Nc1ncnc2occ(-c3ccc(NC(=O)Nc4cc(C(F)(F)F)ccc4F)cc3)c12  remaining signal (cell-free assay; 20 µM): 1.4%
C[C@@H]1CN(c2cc(-c3n[nH]c4ccc(OC5(C)CC5)cc34)ncn2)C[C@H](C)O1  remaining binding (cell-free assay; competition with immobilised ligand; 0.1 µM): 67%
O=C(Nc1ccccc1)Nc1cccc(C(=O)Nc2ccc3[nH]ncc3c2)c1  inhibition (enzyme activity; inhibitor; FRET; 1 µM): 12.3%
CC1=C(C#N)[C@@H](c2ccc3[nH]nc(C)c3c2)C(C#N)=C(c2ccc(Cl)cc2)N1  remaining binding (cell-free assay; competition with immobilised ligand; 1 µM): 85.2%
O=C(Nc1ccc2[nH]ncc2c1)c1cccc(NC(=S)Nc2cc(C(F)(F)F)cc(C(F)(F)F)c2)c1  inhibition (enzyme activity; inhibitor; FRET; 1 µM): 11.2%
COc1cc(Cl)c(C(=O)N[C@@H](CN[C@H]2CC[C@@H](N)CC2)Cc2ccc(C#N)cc2)cc1-c1ccc(CN[C@H](C)c2ccc(C)cc2)o1  remaining activity (enzyme activity; inhibitor; 1 µM): 64%
O=C(Nc1cccc(F)c1)Nc1cccc(C(=O)Nc2ccc3[nH]ncc3c2)c1  inhibition (enzyme activity; inhibitor; FRET; 1 µM): 19.3%
CC(C)(C)c1nc2c(s1)c1nc(N)ncc1c1ccc(NS(=O)(=O)c3c(F)cccc3F)c(F)c12  remaining activity (enzyme activity; inhibitor; radiometric; 1 µM): 65%
CS(=O)(=O)NCC[C@H](NC(=O)c1cncc2c1cnn2-c1ccc(F)cc1)c1ccnc(S(C)(=O)=O)c1  remaining binding (cell-free assay; competition with immobilised ligand; 1 µM): 100%
Oc1cccc(-c2nc(N3CCOCC3)c3oc4ncccc4c3n2)c1  remaining signal (cell-free assay; 0.5 µM): 90.2%
O=C(Nc1ccc2[nH]ncc2c1)c1cccc(NC(=S)Nc2ccc(F)cc2F)c1  inhibition (enzyme activity; inhibitor; FRET; 1 µM): 9.64%
c1ccc(N2CCN(Cc3nc4ccccc4[nH]3)CC2)nc1  remaining binding (cell-free assay; competition with immobilised ligand; 1 µM): 100%
